# High-throughput results deposited in PubChem by The Scripps Research Institute Molecular Screening Center.
# Rows were chosen to be rich in hits. Some 2% of all compounds tested hit in one or more screens of this group.
# TCR CD3 inh: inhibitors of human TCR-CD3 interaction, primary screen, biochemical, fluorescence, TAMRA-labeled TCR probe. T-cell receptor (TCR). inhibition, % at 9.4 µM. 0.37% of 360,000 active. AID 651800, 2012; in the data active means inhibition above about 19%;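 further: recombinant mutant TCR 2C K166C tagged with TAMRA read by polarization; 0% = receptor in buffer alone and 100% = receptor with positive control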
# HTRA1 inh: HTRA1 serine protease inhibitors, primary screen, biochemical, fluorescence polarization, HTS; Q92743; recombinant HTRA1, FP-rhodamine activity-based probe; inhibition, % at 5.96 µM; 0.5% of 340,000 active; AID 504803, 2011; in the data active means inhibition above about 36%;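 further: 0% = enzyme with DMSO and 100% = wells lacking enzyme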
# TDP2 inh: human TDP2 enzyme inhibitors, primary screen, biochemical, epi absorbance, recombinant enzyme; Tyrosyl-DNA phosphodiesterase 2 (Homo sapiens), O95551; T5PNP hydrolysis, p-nitrophenol absorbance 415 nm; inhibition, % at 12.8 µM; 0.34% of 370,000 active; AID 720702, 2013;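 active means inhibition above the mean of all tested compounds plus 3 SD, set per campaign, cut at about 25% in these data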;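 further: 0% = DMSO with enzyme and 100% = buffer with substrate but no TDP2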
#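 Test system: Human TDP2 enzyme | Reagent: 5 mM T5PNP | Compound dosing: 12.8 µM single point, 1% DMSO | Incubation: Enzyme reaction with compound for 2 h at 37 °C | Technique: p-Nitrophenol epi absorbance | Read-out: % inhibition relative to enzyme-containing and enzyme-free wells | Benchmarks: High control without enzyme, low control DMSO plus TDP2 | Replicates: Singlicate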
# PAD4 inh: human PAD4 inhibitors, primary screen, biochemical, fluorescence polarization, 1536-well format | Protein-arginine deiminase type-4 (Homo sapiens), Q9UM07 | recombinant PAD4, RCA probe fluorescence polarization | inhibition, % at 6.36 µM | 0.41% of 330,000 active | AID 485272, 2010;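 active means percent inhibition above a cutoff equal to the mean of all tested compounds plus 3 SD, cut at about 15% in these data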;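 further: 0% = PAD4 with RCA probe and DMSO and 100% = probe without PAD4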
# SIAE inh: human SIAE inhibitors, primary screen, biochemical, fluorescence polarization, FP-Rh probe, 1536-well HTS; AID 1053197, 2014; 0.69% of 370,000 active; inhibition, % at 9.66 µM; SIAE FP-Rh probe binding;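 active means inhibition above a cutoff: mean of compounds within the control limits plus 3 SD of those, cut at about 17% in these data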;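 further: 0% = plate median of compound wells and 100% = probe without SIAE protein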
# Target sequence (Q9HAT2 whole entry, looked up): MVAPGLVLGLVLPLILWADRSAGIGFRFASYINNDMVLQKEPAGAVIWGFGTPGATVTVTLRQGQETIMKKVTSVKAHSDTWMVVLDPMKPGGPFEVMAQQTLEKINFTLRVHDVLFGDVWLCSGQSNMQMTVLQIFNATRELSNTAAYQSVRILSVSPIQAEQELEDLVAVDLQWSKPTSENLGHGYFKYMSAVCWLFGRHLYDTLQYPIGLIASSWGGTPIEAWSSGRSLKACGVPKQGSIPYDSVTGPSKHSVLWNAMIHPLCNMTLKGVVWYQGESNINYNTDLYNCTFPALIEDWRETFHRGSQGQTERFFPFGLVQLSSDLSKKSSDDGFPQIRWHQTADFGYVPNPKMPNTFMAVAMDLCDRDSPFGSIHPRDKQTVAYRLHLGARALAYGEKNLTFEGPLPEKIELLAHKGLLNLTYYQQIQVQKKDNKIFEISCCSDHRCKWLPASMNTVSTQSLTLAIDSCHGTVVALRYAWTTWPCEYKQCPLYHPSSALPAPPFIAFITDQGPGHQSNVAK
# ABHD4 inh: ABHD4 inhibitors, primary screen, biochemical, fluorescence polarization, mouse | (Lyso)-N-acylphosphatidylethanolamine lipase (Mus musculus), Q8VD66 | 0.54% of 370,000 active | AID 720543, 2013 | purified mABHD4, FP-Rh probe fluorescence polarization | inhibition, % at 8.92 µM;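 active means inhibition exceeding the mean over every tested compound plus 3 SD, cut at about 30% in these data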;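 further: 0% = plate median of compound wells and 100% = S159A mutant with DMSO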
#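 Assay system: mouse ABHD4 enzyme, wild type / Also added: fluorescent activity-based probe FP-Rh / Doses: single nominal dose of 8.92 µM, 0.89% DMSO final / Timing: 45 min compound pre-incubation plus 60 min probe step, 25 °C / Signal: FP readout, ex 525 nm / em 598 nm / Control set: S159A mutant/DMSO as 100%, compound-well median as 0%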
# PAD4 FP conf: human PAD4 inhibitors, confirmation, biochemical, fluorescence polarization; inhibition, % at 6.36 µM; 28% of 1,200 active; shares compounds with PAD4 inh; recombinant PAD4, RCA probe fluorescence polarization;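 active means mean inhibition across replicates above the hit cutoff set by the earlier primary screen, cut at about 15% in these data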;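 further: inhibitors block active-site labeling by the probe so polarization falls; 0% = PAD4 with probe and DMSO and 100% = probe without PAD4 enzyme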
# HTRA1 conf: HTRA1 protease inhibitors, retest, confirmation, biochemical, fluorescence polarization | shares compounds with HTRA1 inh | recombinant HTRA1, FP-rhodamine activity-based probe | inhibition, % at 5.96 µM | 66% of 1,600 active | AID 540248, 2011;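 active means mean inhibition over three repeats above a set limit taken from the earlier primary screen, cut at about 37% in these data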;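 further: 0% = HTRA1 with DMSO and 100% = wells lacking HTRA1; inhibitors block probe binding so polarization drops and inhibition rises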
# mABHD4 conf: ABHD4 inhibitors, retest, confirmation, biochemical, fluorescence polarization, mouse. shares compounds with ABHD4 inh. purified mABHD4, FP-Rh probe fluorescence polarization. inhibition, % at 8.92 µM. 55% of 1,800 active. AID 720658, 2013;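 active means mean inhibition across replicates above the hit cutoff set in the primary screen, cut at about 30% in these data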;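 further: 0% = wild-type ABHD4 with DMSO and 100% = catalytically dead S159A mutant with DMSO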
# * = called active by the depositor; . = no result shown.
SMILES,TCR CD3 inh,HTRA1 inh,TDP2 inh,PAD4 inh,SIAE inh,ABHD4 inh,PAD4 FP conf,others
CN(C)[C@@H]1C(=O)C(C(N)=O)=C(O)[C@@]2(O)C(=O)C3=C(O)c4c(O)ccc(Cl)c4[C@@](C)(O)C3C[C@@H]12 (stereo partly drawn),12,40*,-8,.,11,60*,.,HTRA1 conf=17;mABHD4 conf=25
COc1cc2c3c(c1OC)Oc1ccc(cc1)C[C@H]1c4c(cc(OC)c(OC)c4Oc4ccc(cc4)C[C@@H]3N(C)CC2)CCN1C,-2,4,-8,-7,-1,4,.,
CCOc1ccc(N2C(=O)/C(=C/c3ccco3)C(=O)NC2=S)cc1,.,54*,.,-13,.,.,.,
Cc1ccc2c(c1Cl)NC(C(=O)O)C1CC(Sc3ccccc3[N+](=O)[O-])C(Cl)C21 (stereo not drawn),.,43*,.,0,.,.,.,HTRA1 conf=41*
C=CCn1c(O)c(C=Nc2ccc(N(CC)CC)cc2)c(=O)[nH]c1=O,16,36*,15,28*,14,57*,5,HTRA1 conf=3;mABHD4 conf=3
CC(=O)N1c2ccccc2C(c2ccccc2)=NCC1C(=O)NC1CCCCC1 (stereo not drawn),.,.,3,.,-5,-2,.,
c1ccc(CCN2CCC3CCNC3C2)cc1 (stereo not drawn),3,.,-4,.,2,-6,.,
Cc1ccc(S(=O)(=O)N2Cc3cc(N4CCOCC4)ccc3-n3nncc3C2)cc1,0,.,6,.,0,3,.,
COc1ccc2c3c([nH]c2c1)C(C)NCC3 (stereo not drawn),25*,18,4,-12,6,10,.,
CCCCn1c(O)c(C(C)=NCCCn2ccnc2)c(=O)[nH]c1=O,3,7,0,27*,-3,5,16*,
CCCCn1c(O)c(C(CC)=NCCCn2ccnc2)c(=O)[nH]c1=O,-1,.,3,1,-5,-3,.,
Cc1cc2c(C(C)C)c(O)c(O)c(C=O)c2c(O)c1-c1c(C)cc2c(C(C)C)c(O)c(O)c(C=O)c2c1O,5,.,7,.,19*,92*,.,
O=c1[nH]c(=S)n(-c2ccccc2F)c(O)c1C=Nc1ccc(N2CCOCC2)cc1,4,12,2,17*,9,58*,3,mABHD4 conf=2
CCCN1CCc2cc(O)cc3c2[C@H]1Cc1ccc(O)c(O)c1-3,3,62*,9,18*,14,69*,-6,HTRA1 conf=48*;mABHD4 conf=30*
COC(=O)C1=C(c2c(C)noc2C)C[C@@H]2CC[C@H]1N2C(=O)NCCOc1ccc(OC)cc1,-1,0,-3,2,4,-19,.,
CCOC(=O)[C@]12Cc3ccccc3[C@H]1N(CCC(=O)OC)C(=O)c1cc(OC)ccc12,-6,.,-3,.,0,2,.,
O=c1c2ccccc2nc(/C=C/c2ccc(O)c(O)c2)n1-c1ccccc1,4,64*,-27,-4,-10,19,.,HTRA1 conf=87*
CCC(C)OC(=O)c1c(N)n(Cc2cccs2)c2nc3ccccc3nc12 (stereo not drawn),-7,-41,-5,-15,3,-17,.,
CC1=NN(c2ccccc2)C(=O)C1/C=C1\C(=O)NC(=O)N(c2cc(C)cc(C)c2)C1=O (stereo not drawn),-9,-4,20,26*,6,-6,3,
C[C@H](CO)N1C[C@H](C)[C@@H](CN(C)C(=O)Oc2ccc3ccccc3c2)OCc2cn(nn2)CCCC1=O,-5,-2,3,.,6,4,.,
c1ccc(Cn2nnnc2C2CN=C(c3ccccc3)c3ccccc3N2)cc1 (stereo not drawn),.,.,5,.,-1,-4,.,
COc1cc2c(cc1O)C[C@H]1c3c(cc(O)c(OC)c3-2)CCN1C,-3,1,-7,-9,9,19,.,
C=CCn1c(O)c(C(CC)=Nc2ccc(N(C)C)cc2)c(=O)[nH]c1=O,8,.,7,30*,3,43*,9,mABHD4 conf=11
CC[C@@H]1C[C@H]2CC[C@H](O2)[C@H](C)C(=O)O[C@@H](C)C[C@@H]2CC[C@@H](O2)[C@@H](C)C(=O)O[C@H](C)C[C@H]2CC[C@H](O2)[C@H](C)C(=O)O[C@@H](C)C[C@@H]2CC[C@@H](O2)[C@@H](C)C(=O)O1,2,.,7,.,10,-3,.,
CN(C)C1CCc2[nH]c3c(F)cc(F)cc3c2C1 (stereo not drawn),3,6,5,.,5,7,.,
SMILES,TCR CD3 inh,HTRA1 inh,TDP2 inh,PAD4 inh,SIAE inh,ABHD4 inh,PAD4 FP conf,others
CN1C(=O)N(C)C(=O)C2(Sc3ccccc3C2=O)C1=O,6,9,27*,8,6,15,.,
CN(C)C(=O)Oc1cccc2c(OC(=O)N(C)C)cccc12,-5,4,2,24*,7,1,7,
Cc1ccc2nc(-c3ccc(CN4CCC(n5c(=O)[nH]c6cc(Cl)ccc65)CC4)cc3)c(-c3ccccc3)nc2c1,6,.,2,.,-22,-6,.,
O=C1NCN(c2ccccc2)C12CCN(C(c1ccccc1OC(F)(F)F)c1nnnn1Cc1ccccc1)CC2 (stereo not drawn),4,.,1,.,-3,1,.,
COC(=O)C1=C(c2c(C)noc2C)C[C@@H]2CC[C@H]1N2C(=O)NCCCOC(C)C,2,-1,-8,0,31*,-3,.,
CC[C@H]1c2ccccc2[C@@H]2CC[C@H]1N2c1ccccc1,6,.,-7,.,7,1,.,
N#CC1(c2ccccc2)CCN(C2CC(=O)N(c3ccc(F)cc3)C2=O)CC1 (stereo not drawn),12,-5,8,18*,-2,-9,3,
COc1ccc(-n2nnnc2C(c2cccc3ccccc23)N2CCC3(CC2)C(=O)NCN3c2ccccc2)cc1 (stereo not drawn),13,.,8,.,-10,-14,.,
O=c1[nH]c(=S)n(C2CC2)c(O)c1/C=N/Nc1cccc2ccccc12,-4,41*,16,-11,11,27,.,HTRA1 conf=22
